From PMC4503343 (Molecular pharmacology, 2013)
Where two headings read alike, the source gives them in different places.

Assays:
[1] = pKa and protonated fraction of propafenone analogs; format: physicochemical; conditions: at intracellular pH, estimated from pKa
[2] = molecular target: human P-gp wild-type (Homo sapiens, UniProt P08183); format: cell-based
[3] = molecular target: human P-gp Y950F (Homo sapiens, UniProt P08183, Y950F); test: Inhibition of rh123 efflux, Y950F mutant; format: cell-based
[4] = molecular target: T1, human P-gp Q132R (Homo sapiens, UniProt P08183, Q132R); test: Inhibition of rh123 efflux, Q132R mutant; format: cell-based; conditions: for fold difference in IC50 values for wild-type protein and the Q132R mutant: Q132R mutant vs wild-type
[5] = molecular target: human P-gp Q132R/Y953F (Homo sapiens, UniProt P08183, Q132R/Y953F); test: Inhibition of rh123 efflux, Q132R/Y953F mutant; format: cell-based; conditions: for fold higher IC50 value than the Q132R mutation: Q132R/Y953F mutant vs Q132R
[6] = ref Ecker et al., 1999; cited from earlier work
[7] = tested on: human P-gp Q132R/Y950F/Y953F; test: Inhibition of rh123 efflux, Q132R/Y950F/Y953F triple mutant; format: cell-based; conditions: in the Q132R background
[8] = molecular target: human P-gp Y953F (Homo sapiens, UniProt P08183, Y953F); test: Inhibition of rh123 efflux, Y953F mutant; format: cell-based
[9] = molecular target: human P-gp Y950F/Y953F (Homo sapiens, UniProt P08183, Y950F/Y953F); test: Inhibition of rh123 efflux, Y950F/Y953F double mutant; format: cell-based
[10] = molecular target: human P-gp Q132R/Y950F (Homo sapiens, UniProt P08183, Q132R/Y950F); test: Inhibition of rh123 efflux, Q132R/Y950F mutant; format: cell-based
[11] = molecular target: human P-gp Q773R (Homo sapiens, UniProt P08183, Q773R); test: Continuous monitoring of rh123 zero trans efflux, Q773R mutant; format: cell-based; conditions: mean ± S.D.
In short: (§1)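 HEK293 cells, with endogenous P-gp knocked down by lentiviral shRNA and puromycin selection, were transiently transfected with hexa-His human P-gp mutants. Cells were loaded with 0.53 μM rh123 (final) in DMEM pH 7.8 for 30 min at 37°C, chilled and washed, then effluxed into 37°C DMEM pH 7.4. Flow cytometry ran 5 min at 37°C (488/534 nm). Exponential-fit k was normalized to MRK16 surface staining. n≥3.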

[12] = molecular target: T1, human P-gp Q132R; test: Continuous monitoring of rh123 zero trans efflux, Q132R mutant; format: cell-based; conditions: mean ± S.D.
In short: as §1

[13] = molecular target: human P-gp Q773R/Y950F/Y953F (Homo sapiens, UniProt P08183, Q773R/Y950F/Y953F); test: Continuous monitoring of rh123 zero trans efflux, Q773R/Y950F/Y953F mutant; format: cell-based; conditions: expressed at the surface
In short: as §1

Chain of human P-gp wild-type (P08183 whole entry): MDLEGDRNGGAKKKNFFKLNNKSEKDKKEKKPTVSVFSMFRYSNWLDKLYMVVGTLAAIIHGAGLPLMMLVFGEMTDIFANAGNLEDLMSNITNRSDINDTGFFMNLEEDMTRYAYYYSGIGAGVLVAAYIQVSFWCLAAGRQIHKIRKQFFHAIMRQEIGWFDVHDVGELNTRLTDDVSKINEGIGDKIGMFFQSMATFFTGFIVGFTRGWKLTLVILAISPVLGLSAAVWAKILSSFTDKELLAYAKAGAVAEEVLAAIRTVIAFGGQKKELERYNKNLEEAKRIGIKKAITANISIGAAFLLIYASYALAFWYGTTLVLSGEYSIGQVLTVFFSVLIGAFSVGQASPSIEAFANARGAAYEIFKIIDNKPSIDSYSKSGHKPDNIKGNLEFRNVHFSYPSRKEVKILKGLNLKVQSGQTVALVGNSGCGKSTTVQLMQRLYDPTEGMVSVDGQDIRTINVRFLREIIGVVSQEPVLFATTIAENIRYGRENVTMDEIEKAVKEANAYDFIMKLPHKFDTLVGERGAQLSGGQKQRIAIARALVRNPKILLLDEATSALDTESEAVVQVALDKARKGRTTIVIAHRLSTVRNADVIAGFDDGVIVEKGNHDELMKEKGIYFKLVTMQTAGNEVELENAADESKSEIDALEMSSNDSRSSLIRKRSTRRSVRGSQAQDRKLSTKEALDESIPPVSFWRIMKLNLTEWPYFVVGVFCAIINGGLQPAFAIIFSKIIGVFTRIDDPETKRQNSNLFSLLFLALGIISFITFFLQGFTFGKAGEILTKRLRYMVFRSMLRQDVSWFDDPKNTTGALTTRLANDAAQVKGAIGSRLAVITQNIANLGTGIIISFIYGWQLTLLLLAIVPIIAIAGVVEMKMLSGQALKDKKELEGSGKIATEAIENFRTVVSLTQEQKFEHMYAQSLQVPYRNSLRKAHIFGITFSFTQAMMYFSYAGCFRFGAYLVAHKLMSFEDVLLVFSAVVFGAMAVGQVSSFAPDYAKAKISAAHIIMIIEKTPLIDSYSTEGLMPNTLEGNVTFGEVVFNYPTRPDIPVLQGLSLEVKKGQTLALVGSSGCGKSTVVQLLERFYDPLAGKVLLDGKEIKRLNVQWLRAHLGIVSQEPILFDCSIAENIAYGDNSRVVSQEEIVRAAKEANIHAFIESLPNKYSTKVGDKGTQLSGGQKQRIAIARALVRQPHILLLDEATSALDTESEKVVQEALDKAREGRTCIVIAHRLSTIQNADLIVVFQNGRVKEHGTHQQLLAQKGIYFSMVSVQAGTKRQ
Chain of human P-gp Y953F (P08183 whole entry Y953F): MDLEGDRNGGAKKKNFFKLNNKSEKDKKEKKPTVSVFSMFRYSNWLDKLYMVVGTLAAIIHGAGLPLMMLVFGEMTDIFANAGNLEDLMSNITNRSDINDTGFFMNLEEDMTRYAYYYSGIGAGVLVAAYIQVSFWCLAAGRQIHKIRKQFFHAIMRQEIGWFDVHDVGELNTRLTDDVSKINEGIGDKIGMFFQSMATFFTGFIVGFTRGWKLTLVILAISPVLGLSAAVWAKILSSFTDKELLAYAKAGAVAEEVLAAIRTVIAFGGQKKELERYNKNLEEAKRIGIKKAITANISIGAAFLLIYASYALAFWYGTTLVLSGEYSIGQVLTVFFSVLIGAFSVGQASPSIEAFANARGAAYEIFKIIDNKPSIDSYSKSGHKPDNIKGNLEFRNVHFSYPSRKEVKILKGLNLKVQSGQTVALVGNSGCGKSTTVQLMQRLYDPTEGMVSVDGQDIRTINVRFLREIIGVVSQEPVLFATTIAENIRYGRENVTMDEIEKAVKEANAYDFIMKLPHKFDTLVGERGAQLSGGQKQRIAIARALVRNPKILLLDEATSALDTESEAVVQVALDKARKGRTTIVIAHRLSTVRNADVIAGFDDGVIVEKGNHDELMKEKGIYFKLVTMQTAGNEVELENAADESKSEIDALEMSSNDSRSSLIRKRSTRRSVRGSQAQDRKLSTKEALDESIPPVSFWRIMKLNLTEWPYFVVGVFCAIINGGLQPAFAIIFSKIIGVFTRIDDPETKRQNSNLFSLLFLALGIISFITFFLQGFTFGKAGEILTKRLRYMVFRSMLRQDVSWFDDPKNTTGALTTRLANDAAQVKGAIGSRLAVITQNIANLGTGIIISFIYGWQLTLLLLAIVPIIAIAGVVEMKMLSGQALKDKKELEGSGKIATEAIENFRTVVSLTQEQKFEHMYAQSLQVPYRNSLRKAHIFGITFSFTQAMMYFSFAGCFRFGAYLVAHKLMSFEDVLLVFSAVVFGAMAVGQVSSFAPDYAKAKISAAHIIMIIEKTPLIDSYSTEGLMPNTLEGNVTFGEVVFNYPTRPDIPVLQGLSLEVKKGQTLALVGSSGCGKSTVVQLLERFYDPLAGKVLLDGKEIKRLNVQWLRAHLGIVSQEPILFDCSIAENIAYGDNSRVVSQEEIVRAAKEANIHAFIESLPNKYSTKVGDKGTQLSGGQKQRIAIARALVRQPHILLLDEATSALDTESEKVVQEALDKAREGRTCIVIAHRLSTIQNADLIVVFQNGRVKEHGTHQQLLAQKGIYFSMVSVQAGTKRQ
Chain of human P-gp Y950F (P08183 whole entry Y950F): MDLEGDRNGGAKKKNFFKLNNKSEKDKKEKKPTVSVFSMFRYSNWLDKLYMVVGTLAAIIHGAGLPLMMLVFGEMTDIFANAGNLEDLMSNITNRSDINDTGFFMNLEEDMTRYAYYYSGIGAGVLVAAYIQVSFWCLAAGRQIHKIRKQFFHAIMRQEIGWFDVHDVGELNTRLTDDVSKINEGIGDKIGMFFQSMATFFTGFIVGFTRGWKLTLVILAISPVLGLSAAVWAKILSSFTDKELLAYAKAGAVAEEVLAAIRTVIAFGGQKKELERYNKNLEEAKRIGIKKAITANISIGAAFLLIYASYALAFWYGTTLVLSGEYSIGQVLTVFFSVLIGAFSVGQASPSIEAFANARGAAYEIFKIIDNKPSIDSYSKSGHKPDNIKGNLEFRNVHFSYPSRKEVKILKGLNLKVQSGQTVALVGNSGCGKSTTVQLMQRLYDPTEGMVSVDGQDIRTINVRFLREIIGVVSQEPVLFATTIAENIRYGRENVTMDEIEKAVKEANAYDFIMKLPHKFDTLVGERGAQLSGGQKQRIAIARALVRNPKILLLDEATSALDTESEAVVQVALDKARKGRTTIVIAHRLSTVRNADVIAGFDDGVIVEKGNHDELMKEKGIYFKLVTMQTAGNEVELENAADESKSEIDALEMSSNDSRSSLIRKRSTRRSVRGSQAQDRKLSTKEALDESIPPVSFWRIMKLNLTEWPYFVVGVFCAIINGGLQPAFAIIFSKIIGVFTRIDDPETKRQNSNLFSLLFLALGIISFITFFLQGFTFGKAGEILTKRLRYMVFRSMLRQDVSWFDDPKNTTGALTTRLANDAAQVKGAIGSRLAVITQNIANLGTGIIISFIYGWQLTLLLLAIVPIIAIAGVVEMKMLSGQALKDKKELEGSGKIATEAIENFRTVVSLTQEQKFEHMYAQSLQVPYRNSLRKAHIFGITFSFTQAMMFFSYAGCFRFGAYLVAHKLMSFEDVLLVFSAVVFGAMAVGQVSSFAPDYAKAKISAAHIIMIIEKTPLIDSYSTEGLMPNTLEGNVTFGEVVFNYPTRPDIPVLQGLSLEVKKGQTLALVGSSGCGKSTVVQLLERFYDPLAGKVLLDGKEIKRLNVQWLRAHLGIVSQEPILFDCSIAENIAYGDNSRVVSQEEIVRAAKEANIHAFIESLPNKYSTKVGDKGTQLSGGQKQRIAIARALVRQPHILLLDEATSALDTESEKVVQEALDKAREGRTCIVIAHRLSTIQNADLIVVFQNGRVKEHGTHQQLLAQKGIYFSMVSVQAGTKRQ
Chain of human P-gp Y950F/Y953F (P08183 whole entry Y950F/Y953F): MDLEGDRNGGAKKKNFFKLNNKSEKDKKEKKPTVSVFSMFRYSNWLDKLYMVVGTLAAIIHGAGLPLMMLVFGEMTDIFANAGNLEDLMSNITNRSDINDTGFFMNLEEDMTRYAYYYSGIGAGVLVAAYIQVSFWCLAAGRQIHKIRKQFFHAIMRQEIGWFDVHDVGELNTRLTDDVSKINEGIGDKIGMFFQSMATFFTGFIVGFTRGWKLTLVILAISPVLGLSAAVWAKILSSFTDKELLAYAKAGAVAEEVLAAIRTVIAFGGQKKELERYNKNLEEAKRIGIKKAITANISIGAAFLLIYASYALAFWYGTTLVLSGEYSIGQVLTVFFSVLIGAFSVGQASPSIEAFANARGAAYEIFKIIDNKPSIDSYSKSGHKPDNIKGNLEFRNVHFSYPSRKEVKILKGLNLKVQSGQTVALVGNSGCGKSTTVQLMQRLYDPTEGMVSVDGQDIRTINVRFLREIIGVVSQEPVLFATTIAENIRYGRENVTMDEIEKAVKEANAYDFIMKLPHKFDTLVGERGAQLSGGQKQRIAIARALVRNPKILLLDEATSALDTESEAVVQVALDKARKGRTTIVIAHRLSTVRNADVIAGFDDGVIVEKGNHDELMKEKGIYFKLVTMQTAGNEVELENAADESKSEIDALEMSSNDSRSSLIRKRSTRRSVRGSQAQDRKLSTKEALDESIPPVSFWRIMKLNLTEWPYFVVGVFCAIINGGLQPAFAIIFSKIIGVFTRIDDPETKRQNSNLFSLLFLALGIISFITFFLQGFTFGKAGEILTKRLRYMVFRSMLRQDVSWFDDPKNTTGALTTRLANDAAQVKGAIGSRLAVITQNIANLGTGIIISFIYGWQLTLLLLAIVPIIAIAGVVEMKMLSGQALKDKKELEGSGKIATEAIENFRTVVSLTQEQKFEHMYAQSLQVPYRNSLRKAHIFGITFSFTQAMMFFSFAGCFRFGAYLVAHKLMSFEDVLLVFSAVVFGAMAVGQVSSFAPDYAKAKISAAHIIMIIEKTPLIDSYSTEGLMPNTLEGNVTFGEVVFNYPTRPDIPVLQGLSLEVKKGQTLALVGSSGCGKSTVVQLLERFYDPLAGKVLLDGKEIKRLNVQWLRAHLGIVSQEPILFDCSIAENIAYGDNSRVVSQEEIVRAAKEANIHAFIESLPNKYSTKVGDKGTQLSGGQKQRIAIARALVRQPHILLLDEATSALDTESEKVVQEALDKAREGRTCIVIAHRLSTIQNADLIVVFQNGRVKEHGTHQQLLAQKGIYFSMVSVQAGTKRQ

Row | percentage of protonated (charged) species [1] | fold difference in IC50 values for wild-type protein and the Q132R mutant [4] | fold higher IC50 value than the Q132R mutation [5] [fold] | fold change in IC50 [7] [fold] | IC50 [2] [µM] | IC50 [3] [µM] | IC50 [4] [µM] | IC50 [9] [µM] | IC50 [8] [µM] | Compound | pKa [6] | further results
1 | > 90% | at least 3 fold | 1.5 | 2.3 | – | – | – | – | – | O=C(CCc1ccccc1)c1ccccc1OCC(O)CN1CCCCC1 (stereo not drawn) [GPV005] | 8.4 | IC50 ([2]; read-out: IC50 for inhibition of rh123 efflux, wild-type P-gp, HEK293 cells, 37°C, mean ± S.D.): 0.518 ± 0.141 µM; IC50 ([3]; read-out: IC50 for inhibition of rh123 efflux, Y950F mutant, HEK293 cells, mean ± S.D.): 1.35 ± 0.229 µM; IC50 ([4]; read-out: IC50 for inhibition of rh123 efflux, Q132R mutant, HEK293 cells, mean ± S.D.): 1.41 ± 0.215 µM; IC50 ([8]; read-out: IC50 for inhibition of rh123 efflux, Y953F mutant, HEK293 cells, mean ± S.D.): 1.21 ± 0.362 µM
2 | 60–70% | at least 3 fold | 2.1 | 2.7 | 0.085 ± 0.022 | 0.238 ± 0.084 | 0.521 ± 0.183 | 0.63 ± 0.087 | 0.287 ± 0.109 | O=C(CCc1ccccc1)c1ccccc1OCC(O)CN1CCN(c2ccc(F)cc2)CC1 (stereo not drawn) [GPV031, 1-(2-(3-(4-(4-fluorophenyl)piperazin-1-yl)-2-hydroxypropoxy)phenyl)-3-phenylpropan-1-one] | 7.3 | –
3 | – | – | 3.0 | 4.9 | 2.24 ± 0.391 | 2.98 ± 0.079 | 1.07 ± 0.282 | 17.8 | 15.9 | CCCN(CC(O)COc1ccccc1C(=O)CCc1ccccc1)C(=O)c1ccccc1 (stereo not drawn) [GPV366, N-(2-hydroxy-3-(2-(3-phenylpropanoyl)phenoxy)propyl)-N-propylbenzamide] | – | IC50 [5]: 3.26 ± 0.965 µM; IC50 [10]: 0.966 ± 0.259 µM; fold change in IC50 relative to wild-type ([9]; Y950F/Y953F mutant vs wild-type): 8 fold; fold change in IC50 relative to wild-type ([8]; Y953F mutant vs wild-type): 7.1 fold
4 | – | – | – | – | – | – | – | – | – | COC(=O)c1ccccc1-c1c2ccc(=N)cc-2oc2cc(N)ccc12 [rh123, rhodamine123] | – | rh123 efflux (fractional transport rate) [11]: 37% ± 8%; rh123 efflux (fractional transport rate) [12]: 75% ± 11%; rh123 efflux [13]: no rh123 efflux was detectable
